The structures appear in SMILES notation. Read-outs that look alike come from different tables or passages of the source.

Holding throughout (type): cell-based
In test [1] the test system is human polymorphonuclear neutrophils (hPMN). Nature of the test: Ca2+ flux assay in human neutrophils. Conditions: for EC50: Homo sapiens, Polymorphonuclear neutrophil, read-out: hPMN EC50; for hPMN Efficacy: % of the response induced by 5 nM fMLF. The procedure, abridged: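 Neutrophils from healthy donors' blood, purified by dextran sedimentation, Histopaque 1077 gradient and hypotonic red-cell lysis (>95% pure, >98% viable). Cells in HBSS− with 10 mM HEPES were loaded with Fluo-4 AM (1.25 µg/mL final) for 30 min at 37 °C, then plated at 2 × 10^5 cells/well. Fluorescence (485/538 nm) read every 5 s for 240 s at room temperature. Peak change normalized to 5 nM fMLF. EC50 from 5–6-point nonlinear regression, three experiments.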
In general terms: Calcium assays in cells follow changes in intracellular calcium, usually with a dye or a luminescent sensor.

Test [2] has as its system mouse polymorphonuclear neutrophils (mPMN). Description: Ca2+ flux assay in mouse neutrophils. Conditions: for mPMN Efficacy: % of the response induced by 5 nM WKYMVm; for EC50: Mus musculus, Polymorphonuclear neutrophil, read-out: mPMN EC50. A digest of the protocol: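 Neutrophils taken from BALB/c mouse tibia and femur bone marrow. Isolated on a 45/50/55/62/81% Percoll gradient (1600g, 30 min, 10 °C), then Histopaque 1119 to remove red cells, and kept in HBSS−. Ca2+ fluorescence (485/538 nm) monitored every 5 s for 240 s at room temperature after compound addition. Maximal change over baseline normalized to 5 nM WKYMVm. EC50 from 5–6-point nonlinear regression, three independent experiments.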

In the next test the target is T1, FPR2 (Homo sapiens, UniProt P25090).
T1 sequence (P25090 1-351): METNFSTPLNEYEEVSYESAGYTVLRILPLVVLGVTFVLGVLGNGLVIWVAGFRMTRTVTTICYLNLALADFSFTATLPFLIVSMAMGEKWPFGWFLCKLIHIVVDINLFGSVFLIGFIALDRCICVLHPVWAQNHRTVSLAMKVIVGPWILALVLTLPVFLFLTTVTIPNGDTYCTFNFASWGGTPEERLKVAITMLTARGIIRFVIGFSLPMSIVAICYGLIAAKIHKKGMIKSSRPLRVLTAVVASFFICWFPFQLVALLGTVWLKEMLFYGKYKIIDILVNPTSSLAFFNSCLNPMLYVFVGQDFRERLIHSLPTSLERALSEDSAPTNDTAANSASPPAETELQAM
Description: Ca2+ flux assay in FPR2-HL60 cells. To be noted: for Emax: read-out: FPR2-HL60 Efficacy; for FPR2-HL60 Efficacy: % of the response induced by 5 nM WKYMVm. A digest of the protocol:
(§1)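 FPR1-, FPR2- or FPR3-transfected HL-60 cells grown in RPMI 1640 with 10% heat-inactivated FCS, 10 mM HEPES and G418 (1 mg/mL). Cells loaded with Fluo-4 AM (1.25 µg/mL final) for 30 min at 37 °C in the dark, then 2 × 10^5 cells/well. Fluorescence (ex 485/em 538 nm) read every 5 s for 240 s at room temperature. Peak rise over baseline normalized to 5 nM fMLF (FPR1) or 5 nM WKYMVm (FPR2, FPR3). EC50 from 5–6-point nonlinear fits, three independent experiments.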

Another test deals with T2, FPR1 (Homo sapiens, UniProt P21462).
T2 sequence (P21462 1-350): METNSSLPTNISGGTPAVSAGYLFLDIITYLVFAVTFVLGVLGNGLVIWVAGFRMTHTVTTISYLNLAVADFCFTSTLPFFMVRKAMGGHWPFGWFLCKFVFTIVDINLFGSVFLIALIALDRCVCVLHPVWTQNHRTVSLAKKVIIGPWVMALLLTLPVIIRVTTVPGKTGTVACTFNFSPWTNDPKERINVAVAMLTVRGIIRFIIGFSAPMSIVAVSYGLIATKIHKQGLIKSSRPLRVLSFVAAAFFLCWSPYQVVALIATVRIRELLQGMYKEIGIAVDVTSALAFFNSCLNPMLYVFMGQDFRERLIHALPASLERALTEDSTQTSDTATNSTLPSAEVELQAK
Nature of the test: Ca2+ flux assay in FPR1-HL60 cells. To be noted: for Emax: read-out: FPR1-HL60 Efficacy; for FPR1-HL60 Efficacy: % of the response induced by 5 nM fMLF. A digest of the protocol:
as §1

[3] abbreviates: FPR2-HL60 EC50, Ca2+ flux, HL-60 cells transfected with FPR2.
[4] abbreviates: read-out: FPR2-HL60 EC50, Ca2+ flux, HL-60 cells transfected with FPR2.
Where [5] appears, read: read-out: FPR1-HL60 EC50, Ca2+ flux, HL-60 cells transfected with FPR1.

With `CCC(=O)c1c(C)nn(CC(=O)Nc2ccc(Br)cc2)c(=O)c1Nc1cccc(OC)c1` [Compound 8b, N-(4-Bromophenyl)-2-[5-(3-methoxyphenylamino)-3-methyl-6-oxo-4-propionylpyridazin-1(6H)-yl]acetamide], the EC50 worked out at 5.5 ± 1.6 µM in test [1], 8.4 ± 2.6 µM in test [2], 0.78 ± 0.1 µM on FPR2 (setting [3]) and 2.7 ± 0.8 µM at FPR1. For the same compound, the “mPMN Efficacy” value in test [2] came to 75%. The figures for the Emax on FPR2 and at FPR1 were 190% and 130%, respectively.
Regarding `CCCC(=O)c1c(C)nn(CC(=O)Nc2ccc(Br)cc2)c(=O)c1Nc1cccc(OC)c1` [Compound 8c, N-(4-Bromophenyl)-2-[4-butyryl-5-(3-methoxyphenylamino)-3-methyl-6-oxopyridazin-1(6H)-yl]acetamide], the values for the EC50 (in test [1]; at FPR2 (setting [3]); on FPR1) were 24 ± 4.2 µM, 8.1 ± 2.1 µM and 11.8 ± 3.5 µM, respectively. Also, the Emax at FPR2 was 90%; on FPR1, 70%.
`CCCCC(=O)c1c(C)nn(CC(=O)Nc2ccc(Br)cc2)c(=O)c1Nc1cccc(OC)c1` [Compound 8d, N-(4-Bromophenyl)-2-[5–(3-methoxyphenylamino)-3-methyl-6-oxo-4-pentanoylpyridazin-1(6H)-yl]acetamide]: the EC50 was 8 ± 2.6 µM in test [1], 24.1 ± 6.1 µM in test [2] and 15.6 ± 2.6 µM on FPR1. Further, the “mPMN Efficacy” value in test [2] came to 105%. The Emax on FPR1 was 45%.
Turning to `COc1cccc(Nc2c(C(=O)C3CCCC3)c(C)nn(CC(=O)Nc3ccc(Br)cc3)c2=O)c1` [Compound 8e, N-(4-Bromophenyl)-2-[4–cyclopentanecarbonyl-5-(3-methoxyphenylamino)-3-methyl-6-oxopyridazin-1(6H)-yl]acetamide], the EC50 in test [1] was found to be 1.7 ± 0.4 µM; in test [2] it was 15.9 ± 4.9 µM; on FPR2 (setting [3]), 10.5 ± 2.1 µM; on FPR1, 1.6 ± 0.4 µM. Besides, the “mPMN Efficacy” value in test [2] worked out at 120%. The results for the Emax on FPR2 and on FPR1 were 60% and 110%, respectively.
Turning to `COc1cccc(Nc2c(C(=O)C3CCCCC3)c(C)nn(CC(=O)Nc3ccc(Br)cc3)c2=O)c1` [Compound 8f, N-(4-Bromophenyl)-2-[4-cyclohexanecarbonyl-5-(3-methoxyphenylamino)-3-methyl-6-oxopyridazin-1(6)-yl]acetamide], in test [1], the “hPMN Efficacy” value was 120%. Also, the “FPR2-HL60 Efficacy” value at FPR2 came to 115%. Moreover, the results for the EC50 at FPR2 (setting [4]) and on FPR1 (setting [5]) were 8.7 ± 0.47 µM and 10 ± 3.2 µM, respectively. For the same compound, the “FPR1-HL60 Efficacy” value on FPR1 stood at 110%.
For `CCCc1c(C)nn(CC(=O)Nc2ccc(Br)cc2)c(=O)c1Nc1cccc(OC)c1` [Compound 13b, N-(4-Bromophenyl)-2-[5-(3-methoxyphenylamino)-3-methyl-6-oxo-4-propylpyridazin-1(6H)-yl]acetamide], on FPR2 (Ca2+ flux, HL-60 cells transfected with FPR2), the “FPR2-HL60 EC50” value is “completely devoid of activity”.
For the compound `CCCCc1c(C)nn(CC(=O)Nc2ccc(Br)cc2)c(=O)c1Nc1cccc(OC)c1` [Compound 13c, N-(4-Bromophenyl)-2-[4-butyl-5-(3-methoxyphenylamino)-3-methyl-6-oxopyridazin-1(6H)-yl]acetamide], the EC50 stood at 1.4 ± 0.8 µM in test [1], 4.5 ± 1.3 µM at FPR2 (setting [3]) and 3.6 ± 1.1 µM at FPR1. Moreover, the Emax at FPR2 is 30%; on FPR1, 65%.
Take `CCCCCc1c(C)nn(CC(=O)Nc2ccc(Br)cc2)c(=O)c1Nc1cccc(OC)c1` [Compound 13d, N-(4-Bromophenyl)-2-[5-(3-methoxyphenylamino)-3-methyl-6-oxo-4-pentyldazin-1(6H)-yl]acetamide]: in test [1], the “hPMN Efficacy” value worked out at 55%. The “FPR2-HL60 Efficacy” value at FPR2 was 115%. The EC50 on FPR2 (setting [4]) was determined as 0.19 ± 0.018 µM; on FPR1 (setting [5]), 1.4 ± 0.34 µM. At FPR1, the “FPR1-HL60 Efficacy” value is 95%.
With `COC(=O)c1c(C)nn(CC(=O)Nc2ccc(Br)cc2)c(=O)c1Nc1cccc(OC)c1` [Compound 19a, Methyl 1-[(4-bromophenylcarbamoyl)methyl]-5-(3-methoxyphenylamino)-1,6-dihydro-3-methyl-6-oxopyridazine-4-carboxylate], the EC50 was 22.1 ± 5.3 µM in test [1], 2.3 ± 0.49 µM at FPR2 (setting [3]) and 4.4 ± 0.6 µM on FPR1. The Emax at FPR2 was 60%; on FPR1, 25%.
On the same counts, the results for `CCOC(=O)c1c(C)nn(CC(=O)Nc2ccc(Br)cc2)c(=O)c1Nc1cccc(OC)c1` [Compound 19b, Ethyl 1-[(4-bromophenylcarbamoyl)methyl]-5-(3-methoxyphenylamino)-1,6-dihydro-3-methyl-6-oxopyridazine-4-carboxylate] are 6.1 ± 1.7 µM, 1.9 ± 0.03 µM, 2.5 ± 0.7 µM, 110% and 90%.
`Cc1nn(CC(=O)Nc2ccc(Br)cc2)c(=O)c(N)c1-c1cc[nH]n1` [Compound 25, 2-[5-Amino-3-methyl-6-oxo-4-(1H-pyrazol-3-yl)-6H-pyridazin-1-yl]-N-(4-bromo--phenyl)acetamide]: the “hPMN Efficacy” value in test [1] turned out to be 140%. The “FPR2-HL60 Efficacy” value at FPR2 is recorded as 60%. In addition, the figures for the EC50 on FPR2 (setting [4]) and at FPR1 (setting [5]) were 13.5 ± 1.8 µM and 8.4 ± 1.5 µM, respectively. Further, at FPR1, the “FPR1-HL60 Efficacy” value came to 135%.
Regarding `Cc1nn(CC(=O)Nc2ccc(Br)cc2)c(=O)c(N)c1-c1ccn(C)n1` [Compound 26, 2-[5-Amino-3-methyl-4-(1-methyl-1H-pyrazol-3-yl)-6-oxopyridazin-1(6H)-yl]-N-(4-bromophenyl)acetamide], the EC50 in test [1] came out at 3.5 ± 0.32 µM; in test [2], 5.6 ± 2.4 µM; on FPR2 (setting [3]), 1.9 ± 0.71 µM; at FPR1, 2.9 ± 0.14 µM. Moreover, the “mPMN Efficacy” value in test [2] is 45%. In addition, the Emax on FPR2 is 40%; at FPR1, 75%.
Consider `COc1cccc(Nc2cc(C)nn(CC(=O)Nc3ccc(Br)cc3)c2=O)c1` [Compound 29a, N-(4-Bromophenyl)-2-[5-(3-methoxyphenylamino)-3-methyl-6-oxopyridazin-1(6H)-yl]-acetamide], for which the values for the EC50 (in test [1]; at FPR2 (setting [3]); on FPR1) were 0.56 ± 0.12 µM, 9.6 ± 2 µM and 0.24 ± 0.09 µM, respectively. Also, the Emax at FPR2 is 65%; on FPR1, 120%.
Consider `COc1cccc(Nc2cc(C)cn(CC(=O)Nc3ccc(Br)cc3)c2=O)c1` [Compound 29b, N-(4-Bromophenyl)-2-[3-(3-methoxyphenylamino)-5-methyl-2-oxopyridin-1(2H)-yl]acetamide], for which the figures for the concentration giving a half-maximal response (EC50) (in test [1]; on FPR2 (setting [3]); on FPR1) were 4.31 ± 0.4 µM, 8.1 ± 1.7 µM and 2.5 ± 0.7 µM, respectively. The Emax is 75% on FPR2 and 110% at FPR1.

Usually EC50 stands for the concentration giving half of the maximal effect.

The values are drawn from publication PMC5055850 (Bioorganic & medicinal chemistry, 2016).
